From PubChem
Most compounds without a hit are left out; they make up all but 3.1% or so of the library.
OX1R antag-1: blocks the human orexin 1 receptor; O43613; OX1R-expressing cells, FRET antagonist read-out; inhibition, % at 6.6 µM; actives 1.8% (n = 330,000); in the data active = inhibition mostly above about 38%, no sharp cut-off; inactive = mostly below about 40%;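 also: 0% = agonist challenge alone and 100% = reference antagonist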
OX1R antag-2: antagonists of human orexin 1 receptor | AID 434989 | CHO/OX1R cells, Fluo-8 calcium fluorescence, orexin A | actives 0.43% (n = 330,000) | inhibition, % at 5 µM;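 active = inhibition above its plate's threshold, mean inhibition of all tested compounds on the plate plus 3 SD, cut at about 37% in these data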;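 also: 0% = orexin A challenge wells and 100% = SB-334867-A antagonist wells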
GPR7 antag: blocks human GPR7 receptor signaling | inhibition, % at 4.4 µM | P48145 | GPR7-expressing cells, fluorescence antagonist assay | actives 1.1% (n = 290,000); in the data active = inhibition above about 16%, passing the limit was not always enough;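 also: cells stimulated with the agonist NPW; 0% = agonist with vehicle and 100% = vehicle without agonist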
Target sequence (P48145 whole entry, looked up): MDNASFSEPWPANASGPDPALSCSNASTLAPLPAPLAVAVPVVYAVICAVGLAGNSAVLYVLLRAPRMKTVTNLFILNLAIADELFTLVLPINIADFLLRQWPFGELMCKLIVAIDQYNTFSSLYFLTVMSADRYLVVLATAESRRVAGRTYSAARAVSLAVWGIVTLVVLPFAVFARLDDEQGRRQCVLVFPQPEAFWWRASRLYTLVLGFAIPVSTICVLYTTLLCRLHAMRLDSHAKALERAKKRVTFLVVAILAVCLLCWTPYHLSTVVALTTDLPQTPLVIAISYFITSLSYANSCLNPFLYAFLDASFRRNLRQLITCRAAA
GalR3 antag: blocks the human galanin receptor 3; AID 651719; inhibition, % at 3 µM; O60755; actives 0.44% (n = 360,000); HEK293 GalR3-CNG cAMP membrane potential fluorescence; galR3 body fused to GalR1 C-terminus;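 active = inhibition above the screen-wide average plus 3 SD, cut at about 13% in these data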;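 also: forskolin and galanin both at EC90 stimulate the cells; cAMP rise reported by CNG channel membrane potential dye signal; 0% = forskolin plus galanin with DMSO and 100% = forskolin alone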
CHO parental Ca: signal in parental CHO cells, OX1R antagonist counter-screen; parental CHO-K1, ATP-induced calcium, Fluo-8 fluorescence; inhibition, % at 5.6 µM; actives 0.63% (n = 330,000);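 active = inhibition above that plate's mean sample inhibition plus 3 SD, cut at about 26% in these data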;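 also: 0% = ATP-challenged DMSO wells and 100% = DMSO wells without ATP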
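Assay system: untransfected parental CHO cell line. Also added: ATP agonist challenge. Dosing: one dose, 5.6 µM nominal. Measured by: Fluo-8 fluorescence. Read-out: % inhibition. Benchmarks: ATP wells versus no-ATP DMSO wells. Repeats: no replicates.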
GPR7 antag cf: confirmation of human GPR7 antagonists | actives 52% (n = 2,400) | GPR7-expressing cells, calcium fluorescence antagonist mode | inhibition, % at 4.4 µM | shares compounds with GPR7 antag; in the data active = inhibition above about 24%;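 also: stimulated with the GPR7 agonist NPW; 0% = agonist plus vehicle and 100% = vehicle alone without agonist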
MCHR1 antagonist: antagonizes human MCHR1, a GPR7 antagonist counter-screen; inhibition, % at 4.4 µM; shares compounds with GPR7 antag; MCHR1-expressing cells, fluorescence antagonist assay; actives 62% (n = 2,400); AID 2148; in the data active = inhibition above about 22%;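 also: 0% = vehicle with agonist and 100% = vehicle without agonist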
* marks the source's active call; other numbers are inactive results; / = no result given.

SMILES	OX1R antag-1	OX1R antag-2	GPR7 antag	GalR3 antag	CHO parental Ca	GPR7 antag cf	MCHR1 antagonist
Cc1cc(Cl)ccc1Oc1ccccc1C(=O)CC#N	32	-19	-6	-5	-16	/	/
O=C(c1cc2ccccc2o1)N1CCN(C/C=C/c2ccccc2)CC1	2	-13	29*	-1	-4	7	21*
N#CC1(c2ccccc2)CCC(NCCc2ccccc2)CC1 (stereo unspecified)	7	-57	40*	-14	-10	7	2
C=CCc1cccc(/C=N/NC(=O)c2ccc3nc[nH]c3c2)c1O	23	2	6	5	-8	/	/
CCOC(=O)C1CCCN(Cc2c(C(=O)N3CCCCC3)nc3c(C)cccn23)C1 (stereo unspecified)	9	-22	-3	1	-16	/	/
O=C(C1=C(c2ccccc2)C(=O)c2ccccc2C1=O)c1ccccc1	/	/	-19	-11	/	/	/
CCCSC(=O)N(CC)CC(=O)Nc1c(CC)cccc1CC	24	-22	26*	/	-22	26*	22*
O=C(NC1CCCCC1)c1ccc(S(=O)(=O)NCc2ccco2)cc1	12	-14	34*	-2	-8	22	25*
Nc1nonc1-c1nc2ccccc2n1CC(=O)Nc1ccccc1	7	-6	5	-5	7	/	/
Nc1nc(Cl)cc(N2CCC(c3cc(-c4ccc(Cl)cc4)n[nH]3)CC2)n1	19	54*	38*	-10	34*	26*	72*
CC(=O)c1ccc(OCCCC(=O)NNC(=O)c2ccccn2)cc1	-2	3	/	-5	-11	/	/
Cc1ccc(NC(=O)CN(C)C2CCCCC2)cc1Cl	/	/	25*	-11	/	21	24*
CC1CCN(C(=O)C(C)c2ccc([N+](=O)[O-])cc2)CC1 (stereo unspecified)	19	-18	-3	0	-14	/	/
O=C(Nc1cccc(Cl)c1)O/N=C\c1ccncc1	0	8	-4	-3	-14	/	/
C=CC(COCc1ccccc1)N(C(=O)OC(C)(C)C)S(=O)(=O)c1ccccc1Br (stereo unspecified)	38	-7	/	-2	-10	/	/
CCCCn1c(N)c(N(CC(C)C)C(=O)c2ccc(COc3ccccc3)o2)c(=O)[nH]c1=O	23	-21	26*	-5	-12	32*	21
CC1CCN(CCCNC(=O)CN2C(=O)CSc3ccc(S(=O)(=O)N4CCC(C)CC4)cc32)CC1	12	-24	26*	-9	-24	-5	-9
C=CCC1NS(=O)(=O)OCC1C(C)C (stereo unspecified)	20	-14	2	-9	-5	/	/
Cc1cc(O)c(-c2cc(C(=O)Nc3cccnc3)[nH]n2)cc1C	37	-16	-15	-4	6	/	/
COCc1cc(N2CCN(C(=O)OC(C)(C)C)C[C@@H]2C)ccc1N1CCN(Cc2ccccc2)[C@@H](C)C1	/	/	/	-7	/	/	/
Cc1ccccc1CNC(=O)c1ccc(CSCc2ccccc2)cc1	36	-15	32*	-8	-13	25*	48*
CCC(=O)c1ccc(OCC(=O)NC2CCCC2)cc1	8	-13	/	-2	-6	/	/
O[C@@H](Cc1ccccc1)[C@@H](/C=C/c1ccccc1)NCCc1ccccc1	/	/	/	-6	/	/	/
CCCCCOc1ccc(OC(=O)c2ccncc2)cc1	12	-28	27*	-3	1	1	-4
O=C(NCc1ccco1)C1Cc2c(-c3cccc(F)c3)ccnc2O1 (stereo unspecified)	/	/	/	0	/	/	/
SMILES	OX1R antag-1	OX1R antag-2	GPR7 antag	GalR3 antag	CHO parental Ca	GPR7 antag cf	MCHR1 antagonist
Cn1c(N)c(C(=O)COC(=O)/C=C/c2ccc(S(=O)(=O)N3CCOCC3)cc2)c(=O)n(C)c1=O	21	-13	24*	-5	-6	2	11
COc1cc(CNC2CCCC2)cc(Cl)c1OCc1ccc(F)cc1	9	-5	26*	-7	-9	25*	22*
Cc1cccc(C)c1NC(=O)COn1nnc2ccc(C(F)(F)F)cc21	8	-12	3	-2	-11	/	/
COCCNC(=O)Cn1ccc2cc(S(=O)(=O)N3CCCCC3)ccc21	13	-11	-4	0	-11	/	/
COc1ccc(Cl)cc1N(C(=O)c1ccco1)C(C(=O)NC1CCCC1)c1cccnc1 (stereo unspecified)	15	-13	23*	-10	-26	9	2
CCOC(=O)c1c(NC(=O)CN2C(=O)NC(C)(c3ccc(OC(F)F)cc3)C2=O)sc(C)c1C (stereo unspecified)	-5	26	71*	-1	30	68*	86*
